# Measured values from ChEMBL document CHEMBL4321802, “Antioxidant-Conjugated 1,2,4-Triazolo[4,3-a]pyrazin-3-one Derivatives: Highly Potent and Selective Human A2A Adenosine Receptor Antagonists Possessing Protective Efficacy in Neuropathic Pain” (J Med Chem, 2019).
# The source made the active and inactive calls.
# Experiments:
# Adenosine receptor A3 = target: T1, Adenosine receptor A3 (Homo sapiens, UniProt P0DMS8); assay: Displacement of [3H]HEMADO from human adenosine A3 receptor expressed in CHO cell membranes by radioligand competition assay
# T1 sequence (P0DMS8 whole entry): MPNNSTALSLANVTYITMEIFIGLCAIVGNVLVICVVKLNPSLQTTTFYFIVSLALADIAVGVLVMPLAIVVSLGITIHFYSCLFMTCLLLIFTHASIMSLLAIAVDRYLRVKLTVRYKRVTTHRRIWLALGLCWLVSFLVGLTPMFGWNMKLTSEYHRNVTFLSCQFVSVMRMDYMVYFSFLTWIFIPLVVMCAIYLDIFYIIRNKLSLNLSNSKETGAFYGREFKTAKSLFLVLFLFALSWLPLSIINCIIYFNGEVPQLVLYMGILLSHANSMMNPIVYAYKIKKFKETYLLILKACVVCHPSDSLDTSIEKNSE
# Summary of the method: (§1)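 Membranes from stably transfected CHO cells were made by 1000 g, then 100 000g spins. hA1 used 1.0 nM [³H]CCPA in 50 mM Tris/HCl pH 7.4. hA3 used 1.0 nM [³H]HEMADO in 50 mM Tris/HCl, 10 mM MgCl2, 1 mM EDTA, pH 8.25. Ki from competition curves, each concentration tested three to five times in triplicate, mean ± S.E.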
# Adenosine receptor A2a [1] = target: T2, Adenosine receptor A2a (Homo sapiens, UniProt P29274); assay: Displacement of [3H]NECA from human adenosine A2A receptor expressed in CHO cell membranes by radioligand competition assay
# T2 sequence (P29274 whole entry): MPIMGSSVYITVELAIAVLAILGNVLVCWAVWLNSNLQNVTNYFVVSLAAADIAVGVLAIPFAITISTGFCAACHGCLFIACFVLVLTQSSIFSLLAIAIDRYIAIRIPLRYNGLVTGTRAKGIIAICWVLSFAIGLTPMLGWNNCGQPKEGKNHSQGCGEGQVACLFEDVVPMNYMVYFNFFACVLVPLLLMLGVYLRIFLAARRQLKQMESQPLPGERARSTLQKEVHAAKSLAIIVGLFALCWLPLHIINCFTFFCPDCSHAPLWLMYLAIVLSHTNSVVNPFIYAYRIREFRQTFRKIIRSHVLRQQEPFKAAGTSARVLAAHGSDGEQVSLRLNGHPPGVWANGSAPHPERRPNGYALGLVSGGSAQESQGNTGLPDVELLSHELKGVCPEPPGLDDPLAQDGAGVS
# [2] = Half life in human plasma; format: ADME, cell-free
# Summary of the method: (§2)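 Compounds incubated at 37 °C in 50 mM Tris buffer pH 7.4 or in pooled healthy-volunteer human plasma (stored -80 °C). Concentration followed over time by LC-MS/MS; t1/2 taken from the decay rate of ln(concentration) versus time. Half-lives above 240 min cannot be resolved and are given as ≥240. Ketoprofen ethyl ester served as plasma-activity reference.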
# Microglia [3] = assay: Neuroprotective activity against 10 uM Oxaliplatin-induced neurotoxicity in Sprague-Dawley rat microglia assessed as cell viability at 10 uM incubated fro 24 hrs by MTT assay (reference value: 33.2 +/- 1.3%); format: functional
# Adenosine receptor A2a [4] = target: T2, Adenosine receptor A2a; assay: Antagonist activity at human adenosine A2A receptor expressed in CHO cells assessed as inhibition of NECA-stimulated adenylyl cyclase activity by Glo-sensor cAMP assay; format: functional, cell-based
# Summary of the method: (§3)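 CHO cells stably expressing hA2A or hA2B AR and transiently the GloSensor cAMP biosensor. Cells were equilibrated 2 h at rt in CO2-independent medium with 3% v/v GloSensor reagent and 10% FBS. Compounds at graded concentrations were tested against NECA-induced cAMP rise; luminescence as % of maximal RLU. IC50 from nonlinear regression. Three to five runs in triplicate, mean ± S.E.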
# [5] = Half life in 50 mM Tris buffer; format: physicochemical; summary of the method: as §2
# Microglia [6] = assay: Neuroprotective activity against 30 uM Oxaliplatin-induced neurotoxicity in Sprague-Dawley rat microglia assessed as cell viability at 10 uM incubated fro 24 hrs by MTT assay (reference value: 19.1 +/- 0.8%); format: functional
# Adenosine receptor A2b = target: T3, Adenosine receptor A2b (Homo sapiens, UniProt P29275); assay: Antagonist activity at human adenosine A2B receptor expressed in CHO cells assessed as inhibition of NECA-stimulated adenylyl cyclase activity by Glo-sensor cAMP assay; format: functional, cell-based; summary of the method: as §3
# T3 sequence (P29275 whole entry): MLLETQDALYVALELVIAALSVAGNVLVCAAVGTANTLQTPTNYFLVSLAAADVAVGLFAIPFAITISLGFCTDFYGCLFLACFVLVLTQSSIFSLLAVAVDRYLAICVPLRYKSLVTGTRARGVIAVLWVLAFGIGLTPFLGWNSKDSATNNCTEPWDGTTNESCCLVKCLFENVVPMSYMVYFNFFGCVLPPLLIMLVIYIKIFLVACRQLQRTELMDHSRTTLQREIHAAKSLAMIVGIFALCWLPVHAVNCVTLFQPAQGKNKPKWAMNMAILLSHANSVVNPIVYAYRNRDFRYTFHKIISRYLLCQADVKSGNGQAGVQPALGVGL
# Adenosine receptor A1 = target: T4, Adenosine receptor A1 (Homo sapiens, UniProt P30542); assay: Displacement of [3H]CCPA from human adenosine A1 receptor expressed in CHO cell membranes by radioligand competition assay; summary of the method: as §1
# T4 sequence (P30542 whole entry): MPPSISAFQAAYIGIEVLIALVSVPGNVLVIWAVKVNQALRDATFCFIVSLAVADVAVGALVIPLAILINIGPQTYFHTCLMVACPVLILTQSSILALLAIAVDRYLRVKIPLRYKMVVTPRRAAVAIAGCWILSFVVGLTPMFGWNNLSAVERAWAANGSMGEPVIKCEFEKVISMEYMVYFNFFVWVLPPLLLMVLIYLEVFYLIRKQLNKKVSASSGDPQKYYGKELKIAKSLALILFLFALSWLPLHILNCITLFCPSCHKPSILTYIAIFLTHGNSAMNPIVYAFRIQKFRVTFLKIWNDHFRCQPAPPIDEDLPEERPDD
# Mus musculus [7] = assay: Analgesic activity in CD1 albino mouse model of oxaliplatin-induced neuropathy hypersensitivity assessed as increase pain threshold at 10 to 30 mg/kg, po dosed from day 14 post oxaliplatin challenge and measured after 15 to 45 mins post dose by cold plate test; format: functional, organism-based
# Summary of the method: (§4)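 Male CD-1 mice (22–25 g) given oxaliplatin 2.4 mg kg⁻¹ i.p. in 5% glucose on days 1-2, 5-9 and 12-14; controls got vehicle. On day 14, compounds suspended in 1% carboxymethylcellulose were given once p.o. Cold plate held at 4 °C ± 1 °C; latency to first hind-paw licking/lifting recorded, 60 s cut-off. Mean ± SEM, two experimental sets; one-way ANOVA with Bonferroni.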
# Adenosine receptor A2a [8] = target: Adenosine receptor A2a (Rattus norvegicus, UniProt P30543); assay: Displacement of [3H]NECA from rat adenosine A2A receptor expressed in CHO cell membranes by radioligand competition assay
# Sequence of Adenosine receptor A2a (Rattus norvegicus, UniProt P30543) (P30543 whole entry): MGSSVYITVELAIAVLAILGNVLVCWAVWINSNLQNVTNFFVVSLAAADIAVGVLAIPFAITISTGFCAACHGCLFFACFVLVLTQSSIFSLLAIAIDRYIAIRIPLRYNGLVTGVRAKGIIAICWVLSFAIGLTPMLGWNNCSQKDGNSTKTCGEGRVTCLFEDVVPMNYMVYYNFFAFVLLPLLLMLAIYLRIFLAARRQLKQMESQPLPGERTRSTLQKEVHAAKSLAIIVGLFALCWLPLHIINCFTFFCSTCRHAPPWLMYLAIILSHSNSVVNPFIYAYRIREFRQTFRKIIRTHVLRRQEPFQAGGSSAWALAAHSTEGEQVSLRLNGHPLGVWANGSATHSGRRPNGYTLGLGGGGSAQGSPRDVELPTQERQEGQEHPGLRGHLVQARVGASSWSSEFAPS
# Mus musculus [9] = assay: Analgesic activity in CD1 albino mouse model of oxaliplatin-induced neuropathy hypersensitivity assessed as increase pain threshold at 4 mg/kg, po dosed from day 14 post oxaliplatin challenge and measured up to 90 mins post dose by cold plate test; format: functional, organism-based; summary of the method: as §4
# Mus musculus [10] = assay: Analgesic activity in CD1 albino mouse model of oxaliplatin-induced neuropathy hypersensitivity assessed as increase pain threshold at 40 mg/kg, po dosed from day 14 post oxaliplatin challenge and measured up to 90 mins post dose by cold plate test; format: functional, organism-based; summary of the method: as §4
# Microglia [11] = assay: Antioxidant activity in Sprague-Dawley rat microglia assessed as suppression of oxaliplatin-dependent increase in superoxide dismutase-inhibitable superoxide anion generation at 10 uM incubated for 4 hrs in presence of oxaliplatin by spectrophotometry based cytochrome c assay; format: functional, cell-based
# Summary of the method: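 Primary neonatal (P1–P3) Sprague–Dawley rat cortical microglia (95–98% Iba1-positive), grown to confluence at 5×10⁵/well. Cells incubated 4 h at 37 °C in serum-free DMEM with cytochrome c (1 mg/ml), ± 100 µM oxaliplatin, ± compounds at 10 µM. Absorbance at 550 nm, minus the value with bovine SOD (300 mU/ml). O2•− calculated with ε 2.1×10⁴ M⁻¹ cm⁻¹, as µM/mg protein/4 h. Three experiments, mean ± SEM.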
# Mus musculus [12] = assay: Analgesic activity in CD1 albino mouse model of oxaliplatin-induced neuropathy hypersensitivity assessed as increase pain threshold at 1 to 10 mg/kg, po dosed from day 14 post oxaliplatin challenge and measured after 30 to 60 mins post dose by cold plate test; format: functional, organism-based; summary of the method: as §4
# Mus musculus [13] = assay: Analgesic activity in CD1 albino mouse model of oxaliplatin-induced neuropathy hypersensitivity assessed as increase pain threshold at 0.03 mg/kg, po dosed from day 14 post oxaliplatin challenge and measured after 30 to 60 mins post dose by cold plate test; format: functional, organism-based; summary of the method: as §4
# Microglia [14] = assay: Antioxidant activity in Sprague-Dawley rat microglia assessed as suppression of oxaliplatin-induced reduction in catalase activity at 10 uM incubated for 24 hrs in presence of oxaliplatin by Amplex red dye based assay; format: functional, cell-based
# Summary of the method: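 Primary rat microglia (5·10⁵ cells/well) exposed 24 h to oxaliplatin 10 µM ± compounds at 10 µM. Cells washed, scraped in PBS, freeze-thawed and spun 13,000×g for 10 min at 4 °C. Catalase read in the supernatant with an Amplex Red kit, normalised to BCA protein; untreated control set to 100%. Three experiments, mean ± SEM.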
Ki (Adenosine receptor A3) [nM],Ki (Adenosine receptor A2a [1]) [nM],IC50 (Adenosine receptor A2b) [nM],Ki (Adenosine receptor A1) [nM],SMILES,further results
> 30000,8.5,> 30000,> 30000,CC(C)(C)c1cc(-c2cn3c(=O)n(-c4ccccc4)nc3c(N)n2)ccc1O,half-life [2]: 2.03 h; Activity (Microglia [3]): 46.4%; IC50 (Adenosine receptor A2a [4]): 179 nM; half-life [5]: ≥ 4 h; Activity (Microglia [6]): 28.6%
> 30000,5,> 30000,8.4,Nc1nc(-c2ccc(NC(=O)CCCCC3CCSS3)cc2)cn2c(=O)n(-c3ccccc3)nc12 (stereo unspecified),
> 30000,1.8,> 30000,263,C=CC(=O)Nc1ccc(-c2cn3c(=O)n(-c4ccccc4)nc3c(N)n2)cc1,
38,7.4,> 30000,13,Nc1nc(-c2ccc3c(c2)OCO3)cn2c(=O)n(-c3ccccc3)nc12,
> 30000,36.4,> 30000,1360,Nc1nc(-c2ccc(NC(=O)CCNC(=O)CCCCC3CCSS3)cc2)cn2c(=O)n(-c3ccccc3)nc12 (stereo unspecified),half-life [2]: 0.683 h; Activity (Microglia [3]): 38.9%; IC50 (Adenosine receptor A2a [4]): 296 nM; half-life [5]: ≥ 4 h; Activity (Microglia [6]): 18.3%
> 30000,14800,> 30000,13700,CC(C)(C)c1cc(C(=O)NCCOc2ccc(-c3cn4c(=O)n(-c5ccccc5)nc4c(N)n3)cc2)cc(C(C)(C)C)c1O,
> 30000,142,> 30000,108,COc1c(C(C)(C)C)cc(-c2cn3c(=O)n(-c4ccccc4)nc3c(N)n2)cc1C(C)(C)C,
> 30000,8.2,> 30000,> 30000,N#CCOc1ccc(-c2cn3c(=O)n(-c4ccccc4)nc3c(N)n2)cc1,half-life [2]: ≥ 4 h; Activity (Microglia [3]): 48.7%; Activity (Mus musculus [7]): Active; Ki (Adenosine receptor A2a [8]): 39 nM; IC50 (Adenosine receptor A2a [4]): 157 nM; half-life [5]: ≥ 4 h; Activity (Microglia [6]): 23%
80.1,5.7,> 30000,59,COc1ccc(-c2cn3c(=O)n(-c4ccccc4)nc3c(N)n2)cc1OC,
509,0.59,9660,479,NCCC(=O)Nc1ccc(-c2cn3c(=O)n(-c4ccccc4)nc3c(N)n2)cc1,
950,5.2,> 30000,42.6,Nc1nc(-c2ccc(O)c(O)c2)cn2c(=O)n(-c3ccccc3)nc12,
604,26,> 30000,392,NC(=O)COc1ccc(-c2cn3c(=O)n(-c4ccccc4)nc3c(N)n2)cc1,
11100,16.8,> 30000,29.7,COc1cc(O)ccc1-c1cn2c(=O)n(-c3ccccc3)nc2c(N)n1,
,,,,O=C(O)CCCCC1CCSS1 (stereo unspecified),Activity (Mus musculus [9]): inactive; Activity (Mus musculus [10]): inactive
214,3.5,> 30000,55,COc1cc(-c2cn3c(=O)n(-c4ccccc4)nc3c(N)n2)cc(OC)c1OC,
5570,94.5,17300,176,Nc1nc(-c2cc(O)c(O)c(O)c2)cn2c(=O)n(-c3ccccc3)nc12,
4100,2.4,> 30000,379,Nc1nc(-c2ccc(OCCNC(=O)CCCCC3CCSS3)cc2)cn2c(=O)n(-c3ccccc3)nc12 (stereo unspecified),Activity (Microglia [11]): Active; Activity (Mus musculus [12]): Dose-dependent effect; half-life [2]: ≥ 4 h; Activity (Microglia [3]): 54.5%; Activity (Mus musculus [13]): Active; Activity (Microglia [14]): Active; Ki (Adenosine receptor A2a [8]): 9 nM; IC50 (Adenosine receptor A2a [4]): 116 nM; half-life [5]: ≥ 4 h; Activity (Microglia [6]): 34.2%
2130,14.9,> 30000,289,NCCOc1ccc(-c2cn3c(=O)n(-c4ccccc4)nc3c(N)n2)cc1,
8.6,0.17,> 30000,4.5,COc1c(C)cc(-c2cn3c(=O)n(-c4ccccc4)nc3c(N)n2)cc1C,
> 30000,54.5,> 30000,> 30000,CC(C)(C)c1cc(C(=O)NCCC(=O)Nc2ccc(-c3cn4c(=O)n(-c5ccccc5)nc4c(N)n3)cc2)cc(C(C)(C)C)c1O,Activity (Microglia [11]): Active; half-life [2]: ≥ 4 h; Activity (Microglia [3]): 43.5%; Activity (Microglia [14]): Active; Activity (Mus musculus [7]): Active; Ki (Adenosine receptor A2a [8]): 86 nM; IC50 (Adenosine receptor A2a [4]): 263 nM; half-life [5]: ≥ 4 h; Activity (Microglia [6]): 30.6%
118,2.4,> 30000,28,COc1ccc(-c2cn3c(=O)n(-c4ccccc4)nc3c(N)n2)c(OC)c1,
254,22.9,> 30000,33.5,Nc1ccc(-c2cn3c(=O)n(-c4ccccc4)nc3c(N)n2)cc1,
100,2.5,> 30000,21.3,Cc1cc(-c2cn3c(=O)n(-c4ccccc4)nc3c(N)n2)cc(C)c1O,
